Test results: ChEMBL document CHEMBL1128400, “Synthesis of some 2-aryl-1,2,4-triazolo[1,5-c][1,3]benzoxazin-5-ones as tools to define the essential pharmacophoric descriptors of a benzodiazepine receptor ligand” (J Med Chem, 1995)

Assays:
[1] = biological target: T1, GABA-A receptor; anion channel (Bos taurus) (UniProt P10063+P08220+P20237+P08219+P10064+P22300); assay: GABA ratio (where GABA ratio = IC50 (compound) / IC50 (compound + 10 uM GABA)).; format: protein-complex assay
Procedure, shortened: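 Ratio of IC50 for [3H]flunitrazepam displacement measured without GABA to IC50 measured with 10 μM GABA. Used as a rough in vitro gauge of intrinsic activity. Five independent experiments.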

[2] = Binding affinity at bovine Benzodiazepine receptor by [3H]flunitrazepam displacement.
Procedure, shortened: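 [3H]flunitrazepam displacement; IC50 from log-probit plots, converted to Ki. Run for compounds giving enough inhibition in a 10 μM screen.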

[3] = biological target: T1, GABA-A receptor; anion channel (Bos taurus); assay: Inhibition of [3H]flunitrazepam binding to GABA-A benzodiazepine receptor of bovine brain membranes at 10e-5 M; format: cell membranes
Procedure, shortened: (§1)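 Percent inhibition of [3H]flunitrazepam binding, with test compound at 10 μM. Ethanol used as solvent in one case.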

[4] = biological target: T1, GABA-A receptor; anion channel (Bos taurus); assay: inhibition of [3H]flunitrazepam binding to GABA-A benzodiazepine receptor of bovine brain membranes; format: cell membranes; settings: concentration not given here
[5] = biological target: T1, GABA-A receptor; anion channel (Bos taurus); assay: Percentage inhibition of [3H]flunitrazepam binding to GABA-A benzodiazepine receptor of bovine brain membranes; format: cell membranes; settings: concentration not given here; procedure, shortened: as §1

Row | GR [1] | Ki [2] [nM] | inhibition [3] [%] | inhibition [4] [%] | inhibition [5] [%] | SMILES
1 | 0.9 | 5.2 |  |  |  | O=c1oc2ccc(Cl)cc2c2nc(-c3ccccc3F)nn12
2 | 0.95 | 15.3 |  |  |  | O=c1oc2ccccc2c2nc(-c3ccccc3F)nn12
3 |  |  | 45 |  |  | COc1ccc2c(c1)oc(=O)n1nc(-c3ccccc3F)nc21
4 | 0.98 | 132 |  |  |  | O=c1oc2ccccc2c2nc(-c3ccccc3)nn12
5 | 1.02 | 211 |  |  |  | O=c1oc2ccc(Cl)cc2c2nc(-c3ccsc3)nn12
6 | 0.9 | 62.3 |  |  |  | O=c1oc2ccc(Cl)cc2c2nc(-c3ccco3)nn12
7 | 0.81 | 120 |  |  |  | CCOC(=O)c1nc2c3ccccc3oc(=O)n2n1
8 | 0.98 | 32.1 |  |  |  | O=c1oc2ccccc2c2nc(-c3cccs3)nn12
9 | 0.8 | 105 |  |  |  | O=c1oc2ccc(Cl)cc2c2nc(-c3ccoc3)nn12
10 | 0.84 | 44.8 |  |  |  | Cc1ccc2oc(=O)n3nc(-c4ccccc4F)nc3c2c1
11 | 1.13 | 43.7 |  |  |  | COc1ccc2oc(=O)n3nc(-c4ccccc4F)nc3c2c1
12 | 1.2 | 125 |  |  |  | CCOC(=O)c1nc2c3cc(Cl)ccc3oc(=O)n2n1
13 | 0.8 | 100 |  |  |  | O=c1oc2ccc(Cl)cc2c2nc(-c3cccs3)nn12
14 | 0.76 | 42.2 |  |  |  | O=c1oc2ccc(Cl)cc2c2nc(-c3c(F)cccc3F)nn12
15 |  |  |  | 3 |  | O=c1oc2ccc(Cl)cc2c2nc(-c3ccc(Cl)cc3)nn12
16 | 0.84 | 27.9 |  |  |  | O=c1oc2ccccc2c2nc(-c3ccco3)nn12
17 | 0.5 | 72.8 |  |  |  | COc1ccc(-c2nc3c4cc(Cl)ccc4oc(=O)n3n2)cc1
18 |  |  |  |  | 0 | O=c1oc2ccccc2c2nc(-c3ccc(Cl)cc3)nn12
19 |  |  |  | 47 |  | O=c1oc2cc(Cl)ccc2c2nc(-c3ccccc3F)nn12
20 | 0.78 | 568 |  |  |  | O=c1oc2ccc(Cl)cc2c2nc(-c3ccccc3)nn12
21 | 1.31 | 300 |  |  |  | COc1ccc(-c2nc3c4ccccc4oc(=O)n3n2)cc1
22 | 1.11 | 11.8 |  |  |  | O=c1oc2ccc(Cl)cc2c2nc(-c3cccc(F)c3F)nn12
